For data set [1], the system named is Rattus norvegicus. Briefly: Unbound clearance in Sprague-Dawley rat at 0.5 mg/kg, iv. More on the design: dose 0.5 mg/kg, route intravenous. The format is ADME, organism-based. Particulars: in vivo. The essentials: (§1)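 Male Sprague-Dawley rats (n = 3) given 0.5 mg/kg iv in DMSO.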
The nature of data set [2]: Ratio of unbound plasma concentration in Harlan Sprague-Dawley rat model of AITC-induced flinching at 10 mg/kg, po after 1 hr to IC50 for antagonist activity at rat TRPA1 by [45Ca2+] fluorimetry assay. It counts as organism-based. Also on record: dose 10 mg/kg, route oral. As to conditions: in vivo. The method in brief:
(§2)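 Male Harlan Sprague-Dawley rats were dosed orally in 2% HPMC/1% Tween-80. After 1 h, 0.1% AITC was injected into the left ventral hind paw. Unbound plasma concentration was measured (n=8 at 10 and 100 mg/kg, n=6 at 30 mg/kg) and divided by the rat TRPA1 IC50. That IC50 came from a 45Ca2+ fluorimetry antagonism assay in cells expressing rat TRPA1.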

Data set [3] is described as follows: Volume of distribution at steady state in Sprague-Dawley rat at 0.5 mg/kg, iv. It counts as ADME, organism-based. More on the design: dose 0.5 mg/kg, route intravenous. As to conditions: in vivo, read-out: Vdss. The essentials:
as §1

Data set [4] in a line: Clearance in human liver microsomes. It counts as ADME. Particulars: read-out: CLH.
Data set [5] is described as follows: Oral bioavailability in fasted Sprague-Dawley rat at 30 mg/kg. The format is ADME, organism-based. As to conditions: in vivo. The essentials: (§3)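 Male Sprague-Dawley rats (n = 3) dosed po in 2% HPMC, 1% Tween 80 in H2O, pH 2.2 with MSA. Animals fasted during the PK study.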
In data set [6] the test system is Plasma. Briefly: Unbound plasma concentration in Harlan Sprague-Dawley rat model of AITC-induced flinching at 100 mg/kg, po after 1 hr. It counts as ADME, organism-based. Also on record: dose 100 mg/kg, route oral. As to conditions: in vivo. The method in brief: (§4)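 Male Harlan Sprague-Dawley rats dosed orally in 2% HPMC/1% Tween-80, with a 0.1% AITC paw challenge at 1 h. Unbound plasma concentration determined with n=8, 6 and 8 for the 10, 30 and 100 mg/kg doses respectively.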

Data set [7] deals with Rattus norvegicus. Briefly: fCmax in fed Sprague-Dawley rat at 100 mg/kg, po. The format is ADME, organism-based. Also on record: dose 100 mg/kg, route oral. Particulars: in vivo. The method in brief: (§5)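 Male Sprague-Dawley rats (n = 3) dosed po at 100 mg/kg in 2% HPMC, 1% Tween 80 in H2O, pH 2.2 with MSA. Animals fed during the PK study.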
The nature of data set [8]: Clearance in Sprague-Dawley rat at 0.5 mg/kg, iv. Also on record: dose 0.5 mg/kg, route intravenous. As to conditions: in vivo. It counts as ADME, organism-based. The essentials:
as §1

Data set [9] can be described thus: Clearance in rat liver microsomes. The format is ADME. Particulars: read-out: CLH.
Data set [10] is described as follows: Fraction unbound in rat plasma by equilibrium dialysis method. It counts as ADME, cell-free.
Data set [11] concerns the target T1, Transient receptor potential cation channel subfamily A member 1 (Homo sapiens, UniProt O75762). Briefly: Antagonist activity at human TRPA1 assessed as inhibition of AITC-induced calcium uptake by [45Ca2+] fluorimetry assay. The essentials: (§6)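 Antagonism read by 45Ca2+ fluorimetry in cells expressing rat or human TRPA1. IC50 determined. Where no IC50 was obtained, % inhibition was measured at a single 2 μM point.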

Data set [12] in a line: Solubility in 0.01 N HCl solution in water. The format is physicochemical. The essentials: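 Solubility measured in 0.01 N hydrogen chloride solution in water.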
The nature of data set [13]: Ratio of fCmax in fed Sprague-Dawley rat at 100 mg/kg, po to IC50 for antagonist activity at rat TRPA1 by [45Ca2+] fluorimetry assay. The method in brief: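 Male Sprague-Dawley rats (n = 3), fed, were given an oral dose in 2% HPMC, 1% Tween 80 in water, adjusted to pH 2.2 with MSA. The unbound Cmax from this PK study was divided by the rat TRPA1 IC50. That IC50 came from a 45Ca2+ fluorimetry antagonism assay in cells expressing rat TRPA1.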

Data set [14] is described as follows: Half life in Sprague-Dawley rat at 0.5 mg/kg, iv. It counts as ADME, organism-based. More on the design: dose 0.5 mg/kg, route intravenous. Particulars: in vivo. The essentials: as §1
For data set [15], the species on record is Rattus norvegicus. Particulars: Harlan Sprague-Dawley, 30 to 100 mg/kg.
For data set [16], the system named is Rattus norvegicus. Briefly: fCmax in fasted Sprague-Dawley rat at 30 mg/kg, po. As to conditions: in vivo. The format is ADME, organism-based. More on the design: dose 30 mg/kg, route oral. The method in brief:
as §3

For data set [17], the target named is T2, Transient receptor potential cation channel subfamily A member 1 (Rattus norvegicus, UniProt Q6RI86). Briefly: Agonist activity at rat TRPA1 by [45Ca2+] fluorimetry assay.
T2 sequence (Q6RI86 whole entry): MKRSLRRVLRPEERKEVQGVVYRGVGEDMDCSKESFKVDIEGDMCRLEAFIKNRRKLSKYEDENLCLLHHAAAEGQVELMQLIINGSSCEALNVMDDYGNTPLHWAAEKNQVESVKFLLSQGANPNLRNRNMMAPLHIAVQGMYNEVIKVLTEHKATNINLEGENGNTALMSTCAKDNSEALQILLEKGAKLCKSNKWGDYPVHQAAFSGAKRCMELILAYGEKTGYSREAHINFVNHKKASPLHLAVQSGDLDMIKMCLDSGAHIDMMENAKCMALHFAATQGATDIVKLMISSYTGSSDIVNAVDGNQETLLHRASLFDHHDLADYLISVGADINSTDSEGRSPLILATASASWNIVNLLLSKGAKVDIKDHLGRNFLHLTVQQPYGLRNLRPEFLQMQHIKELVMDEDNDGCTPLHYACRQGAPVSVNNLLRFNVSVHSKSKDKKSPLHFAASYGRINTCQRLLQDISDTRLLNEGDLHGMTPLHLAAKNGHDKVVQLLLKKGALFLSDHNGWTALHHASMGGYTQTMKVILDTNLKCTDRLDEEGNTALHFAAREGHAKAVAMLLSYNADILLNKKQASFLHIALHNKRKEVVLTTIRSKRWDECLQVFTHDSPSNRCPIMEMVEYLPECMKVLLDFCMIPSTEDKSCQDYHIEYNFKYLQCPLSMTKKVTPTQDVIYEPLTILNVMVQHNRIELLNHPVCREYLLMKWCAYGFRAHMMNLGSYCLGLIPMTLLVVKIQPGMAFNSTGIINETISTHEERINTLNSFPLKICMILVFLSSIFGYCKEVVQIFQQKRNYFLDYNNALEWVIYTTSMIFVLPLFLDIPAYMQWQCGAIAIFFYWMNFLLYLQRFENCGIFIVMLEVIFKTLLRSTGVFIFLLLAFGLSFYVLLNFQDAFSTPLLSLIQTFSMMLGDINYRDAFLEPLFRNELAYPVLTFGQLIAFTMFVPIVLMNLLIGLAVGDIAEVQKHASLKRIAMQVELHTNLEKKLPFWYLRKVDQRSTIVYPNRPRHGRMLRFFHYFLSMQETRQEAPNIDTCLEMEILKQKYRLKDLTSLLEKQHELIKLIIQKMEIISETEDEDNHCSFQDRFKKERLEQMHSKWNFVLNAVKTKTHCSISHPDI
Data set [18] addresses T2, Transient receptor potential cation channel subfamily A member 1. Briefly: Antagonist activity at rat TRPA1 assessed as inhibition of AITC-induced calcium uptake by [45Ca2+] fluorimetry assay. The method in brief:
as §6

A short description of data set [19]: Ratio of unbound plasma concentration in Harlan Sprague-Dawley rat model of AITC-induced flinching at 100 mg/kg, po after 1 hr to IC50 for antagonist activity at rat TRPA1 by [45Ca2+] fluorimetry assay. It counts as organism-based. More on the design: dose 100 mg/kg, route oral. Particulars: in vivo. The method in brief: as §2
The target in data set [20] is T1, Transient receptor potential cation channel subfamily A member 1. Briefly: Agonist activity at human TRPA1 by [45Ca2+] fluorimetry assay.
Data set [21] concerns Rattus norvegicus. Briefly: Effect on open filed activity in Harlan Sprague-Dawley rat model of AITC-induced flinching at 30 to 100 mg/kg, po. The format is organism-based. Also on record: dose 30-100 mg/kg, route oral. As to conditions: in vivo.
For data set [22], the system named is Plasma. Briefly: Unbound plasma concentration in Harlan Sprague-Dawley rat model of AITC-induced flinching at 10 mg/kg, po after 1 hr. It counts as ADME, organism-based. Also on record: dose 10 mg/kg, route oral. Particulars: in vivo. The essentials:
as §4

The nature of data set [23]: Solubility in fasted state simulated intestinal fluid at pH 6.8. It counts as ADME.
Data set [24] in a line: Solubility in PBS buffer at pH 7.4. It counts as physicochemical. The essentials:
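Solubility measured in phosphate buffered saline, pH 7.4.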

The test system of data set [25] is Plasma. Briefly: Unbound plasma concentration in Harlan Sprague-Dawley rat model of AITC-induced flinching at 30 mg/kg, po after 1 hr. The format is ADME, organism-based. More on the design: dose 30 mg/kg, route oral. As to conditions: in vivo. The method in brief:
as §4

Data set [26] is described as follows: Ratio of unbound plasma concentration in Harlan Sprague-Dawley rat model of AITC-induced flinching at 30 mg/kg, po after 1 hr to IC50 for antagonist activity at rat TRPA1 by [45Ca2+] fluorimetry assay. The format is organism-based. More on the design: dose 30 mg/kg, route oral. Particulars: in vivo. The method in brief: as §2
Data set [27] is described as follows: Oral bioavailability in fed Sprague-Dawley rat at 100 mg/kg. The format is ADME, organism-based. As to conditions: in vivo. The essentials:
as §5

The species entered for data set [28] is Rattus norvegicus. As to conditions: Harlan Sprague-Dawley, 100 mg/kg.
The target in data set [29] is T1, Transient receptor potential cation channel subfamily A member 1. Briefly: Antagonist activity at human TRPA1 assessed as inhibition of AITC-induced calcium uptake at 2 uM by [45Ca2+] fluorimetry assay. The essentials: (§7)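 45Ca2+ uptake fluorimetry in cells expressing rat or human TRPA1, run in parallel for both species. The value is single-point percent inhibition at 2 µM test compound, reported when no IC50 was obtained. Compounds were also run without agonist to check for channel agonism.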

In data set [30] the target is Transient receptor potential cation channel subfamily A member 1 (Rattus norvegicus) (UniProt Q6RI86). Briefly: Antagonist activity at rat TRPA1 assessed as inhibition of AITC-induced calcium uptake at 2 uM by [45Ca2+] fluorimetry assay. The essentials:
as §7

In brackets after ≈: the same amount, converted by molar mass. Activity calls are given as the source filed them. The rule behind the calls is not given here.

T1 sequence (O75762 whole entry): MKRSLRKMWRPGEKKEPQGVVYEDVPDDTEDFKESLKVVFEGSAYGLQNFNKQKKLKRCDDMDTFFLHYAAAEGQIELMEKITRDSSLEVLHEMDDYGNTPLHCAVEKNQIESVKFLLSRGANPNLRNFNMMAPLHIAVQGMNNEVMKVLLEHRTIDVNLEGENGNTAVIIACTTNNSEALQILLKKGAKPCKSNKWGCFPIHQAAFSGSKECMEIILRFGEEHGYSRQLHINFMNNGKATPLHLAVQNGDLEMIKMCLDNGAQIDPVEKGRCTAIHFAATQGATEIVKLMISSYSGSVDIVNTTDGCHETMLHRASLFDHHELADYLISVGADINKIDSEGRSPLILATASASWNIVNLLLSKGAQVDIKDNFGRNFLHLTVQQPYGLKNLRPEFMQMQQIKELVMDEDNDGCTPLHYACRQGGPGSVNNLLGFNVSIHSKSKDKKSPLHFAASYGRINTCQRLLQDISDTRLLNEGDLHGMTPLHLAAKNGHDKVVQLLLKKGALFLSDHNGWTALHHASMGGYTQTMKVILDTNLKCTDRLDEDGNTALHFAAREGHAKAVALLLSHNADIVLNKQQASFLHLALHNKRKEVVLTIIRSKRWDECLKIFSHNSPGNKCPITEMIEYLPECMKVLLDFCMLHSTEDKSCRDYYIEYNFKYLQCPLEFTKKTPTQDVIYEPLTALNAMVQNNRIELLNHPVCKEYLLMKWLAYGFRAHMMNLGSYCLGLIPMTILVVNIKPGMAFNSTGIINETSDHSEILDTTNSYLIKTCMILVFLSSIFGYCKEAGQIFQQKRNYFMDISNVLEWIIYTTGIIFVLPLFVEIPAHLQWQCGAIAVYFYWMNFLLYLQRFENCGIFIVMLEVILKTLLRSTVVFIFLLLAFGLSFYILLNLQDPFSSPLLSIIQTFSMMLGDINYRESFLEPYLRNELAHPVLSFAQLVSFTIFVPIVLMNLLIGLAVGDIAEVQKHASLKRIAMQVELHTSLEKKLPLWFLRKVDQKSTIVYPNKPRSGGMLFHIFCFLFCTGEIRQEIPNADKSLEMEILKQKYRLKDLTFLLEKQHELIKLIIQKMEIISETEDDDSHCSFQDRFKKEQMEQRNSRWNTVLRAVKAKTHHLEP
Chain of Transient receptor potential cation channel subfamily A member 1 (Rattus norvegicus) (Q6RI86 whole entry): as the sequence (Q6RI86 whole entry) above

In the data set with Rattus norvegicus [1], `COCCCOc1cccc([C@H]2NC(=S)Nc3c2oc2ncccc32)c1` yielded a CL free of 600 mL/min/kg. The Ratio in data set [2] is 1; in [13], 14; in [19], 16; in [26], 5. Besides, the Vd in data set [3] was found to be 4 L/kg. Moreover, the microsomal CLint in data set [4] is 30 µL/min/mg; in data set [9], 90 µL/min/mg. Also, the bioavailability in [5] stood at 13%; in data set [27] it was 79%. Further, the “Cp(f)” value in the data set on Plasma [6] stood at 740 nM; in the data set with Plasma [22], 48 nM; in the data set on Plasma [25] it was 220 nM. Further, the figures for the fCmax in the data set on Rattus norvegicus [7] and in the data set with Rattus norvegicus [16] were 0.612 µM and 0.082 µM, respectively. In data set [8], this compound showed a clearance of 50 mL/min/kg. The fraction unbound in data set [10] stood at 0.085. Besides, the IC50 is 170 nM in data set [11] and 45 nM in [18]. Also, the solubility in data set [12] is 28 µg/mL (≈ 75.8 µM); in data set [23] it was 46 µg/mL (≈ 125 µM); in [24], 21 µg/mL (≈ 56.8 µM). In data set [14], the half-life was 1.2 h. For the same compound, the inhibition result in the data set listed under Rattus norvegicus [15] was “Active”. Moreover, the EC50 in [17] and in data set [20] was greater than 40000 nM throughout. Also, the Activity result in the data set on Rattus norvegicus [21] is recorded as “Non-toxic”.

`COCCCOc1cc(C2NC(=S)NC3=C2C(=O)c2ccccc23)ccn1` (stereo not given): the results for the microsomal CLint in data set [4] and in data set [9] were 82 µL/min/mg and 350 µL/min/mg, respectively. Further, the 50% inhibitory concentration (IC50) in data set [11] and in [18] was greater than 40000 nM in each case. This compound also displayed a solubility in [12] of 22 µg/mL (≈ 57.7 µM). Besides, the EC50 in data set [17] and in data set [20] was greater than 40000 nM each time.

Take `COCCCOc1cncc(C2NC(=S)NC3=C2C(=O)c2ccccc23)c1` (stereo not given): the values for the microsomal CLint in [4] and in [9] were 90 µL/min/mg and 200 µL/min/mg, respectively. Also, the figures for the IC50 in [11] and in data set [18] were 1200 nM and 530 nM, respectively. The solubility in data set [12] was 120 µg/mL (≈ 315 µM); in data set [23], 14 µg/mL (≈ 36.7 µM); in data set [24], 2.8 µg/mL (≈ 7.34 µM). In addition, the EC50 in data set [17] and in data set [20] was greater than 40000 nM throughout.

In the case of `O=C1C2=C(NC(=S)NC2c2cccc(OCc3ccccn3)c2)c2ccccc21` (stereo not given), the microsomal CLint in [4] stood at 180 µL/min/mg; in [9] it was 310 µL/min/mg. The IC50 in data set [11] came to 300 nM; in data set [18], 230 nM. Besides, the solubility in [12] is 1 µg/mL (≈ 2.5 µM); in data set [23] it was 200 µg/mL (≈ 501 µM); in [24], 10 µg/mL (≈ 25 µM). In addition, the EC50 in [17] and in data set [20] was greater than 40000 nM in each case.

For the compound `COCCCOc1cccc([C@@H]2NC(=S)Nc3c2oc2ncccc32)c1`, the “Cp(f)” value with Plasma [6] was 370 nM. The IC50 in data set [11] was greater than 40000 nM. In the data set filed under Rattus norvegicus [28], the inhibition result is “inactive”.

As for `COCCCOc1cccc(C2NC(=S)NC3=C2C(=O)c2ccccc23)n1` (stereo not given), the microsomal CLint in data set [4] amounted to 160 µL/min/mg; in [9] it was 230 µL/min/mg. Further, the values for the 50% inhibitory concentration (IC50) in data set [11] and in data set [18] were 970 nM and 1000 nM, respectively. In addition, the solubility was 17 µg/mL (≈ 44.6 µM) in data set [12], 35 µg/mL (≈ 91.8 µM) in data set [23] and 36 µg/mL (≈ 94.4 µM) in [24]. The EC50 in [17] and in data set [20] was greater than 40000 nM in each case.

As to `COCCCOc1ccnc(C2NC(=S)NC3=C2C(=O)c2ccccc23)c1` (stereo not given), the figures for the inhibition in [29] and in data set [30] were 1% and 0%, respectively. The microsomal CLint was 43 µL/min/mg in data set [4] and 220 µL/min/mg in data set [9]. In addition, the IC50 in data set [11] and in data set [18] was greater than 2000 nM throughout. For the same compound, the solubility in data set [12] is 500 µg/mL (≈ 1310 µM); in data set [23] it was 39 µg/mL (≈ 102 µM); in data set [24], 62 µg/mL (≈ 163 µM). The EC50 in data set [17] and in data set [20] was greater than 40000 nM throughout.

The record behind these values is ChEMBL document CHEMBL3352604, “Development of novel azabenzofuran TRPA1 antagonists as in vivo tools” (Bioorg Med Chem Lett, 2014).
